ChEMBL document CHEMBL3822380, “Simple avarone mimetics as selective agents against multidrug resistant cancer cells” (Eur J Med Chem, 2016)
pIC50: −log10 of the molar value. Converted amounts (≈) assume the structure as drawn. The source made the active and inactive calls.

Legend:
NCI-H460 [1] = assay: Induction of apoptosis in multidrug resistant human NCI-H460 cells assessed as dead cells at 25 uM after 72 hrs by annexin-V/propidium iodide staining-based flow cytometric analysis (reference value: 1.5%); format: functional
NCI-H460 [2] = assay: Induction of superoxide anion generation in human NCI-H460 cells at 25 uM after 72 hrs by DHE staining-based flow cytometric analysis relative to control; format: functional, cell-based
How it was run: (§1)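 Seeded as for cell death (50,000 or 100,000 cells/well), treated 72 h at 25 µM, with CDDP 5 µM as control. Adherent cells trypsinized and loaded with 1 µM DHE for 30 min at 37 °C in the dark, then washed twice in PBS. Flow cytometry at ex 488/em 585 nm (FL2-H). Mean fluorescence intensity corrected for autofluorescence and compared with untreated control.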

HaCaT [3] = assay: Induction of apoptosis in human HaCaT cells assessed as dead cells at 25 uM after 72 hrs by annexin-V/propidium iodide staining-based flow cytometric analysis (reference value: 2.8%); format: cell-based
NCI-H460 [4] = assay: Cytotoxicity against multidrug resistant human NCI-H460 cells after 72 hrs by MTT assay; format: functional, cell-based; conditions: NCI-H460, 72 h
How it was run: (§2)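 Seeding in 96-well plates at 1000 (NCI-H460), 2000 (NCI-H460/R) or 4000 (HaCaT) cells/well, treated after 24 h for 72 h. MTT at 0.4 mg/mL final, 4 h at 37 °C. Formazan dissolved in DMSO, absorbance read at 540 nm. Inhibition % = (1 − A treated/A untreated)×100. IC30 and IC50 obtained by linear regression.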

NCI-H460 [5] = assay: Induction of apoptosis in multidrug resistant human NCI-H460 cells assessed as early apoptotic cells at 25 uM after 72 hrs by annexin-V/propidium iodide staining-based flow cytometric analysis (reference value: 1.1%); format: functional
NCI-H460 [6] = assay: Induction of apoptosis in human NCI-H460 cells assessed as early apoptotic cells at 25 uM after 72 hrs by annexin-V/propidium iodide staining-based flow cytometric analysis (reference value: 0.3%); format: functional
NCI-H460 [7] = assay: Cytotoxicity against human NCI-H460 cells after 72 hrs by MTT assay; format: functional, cell-based; conditions: NCI-H460, 72 h; how it was run: as §2
HaCaT [8] = assay: Induction of apoptosis in human HaCaT cells assessed as early apoptotic cells at 25 uM after 72 hrs by annexin-V/propidium iodide staining-based flow cytometric analysis (reference value: 0.2%); format: cell-based
[9] = Selectivity ratio of IC30/IC50 for human HaCaT cells to IC30/IC50 for human NCI-H460 cells; format: ADME, cell-based; conditions: HaCaT cells versus NCI-H460 cells
How it was run: (§3)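 Fold threshold of 1.5 used to call selectivity to cancer cells, resistance, or selectivity to MDR cells.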

NCI-H460 [10] = assay: Induction of apoptosis in human NCI-H460 cells assessed as late apoptotic/necrotic cells at 25 uM after 72 hrs by annexin-V/propidium iodide staining-based flow cytometric analysis (reference value: 0.2%); format: functional
NCI-H460 [11] = assay: Induction of superoxide anion generation in multidrug resistant human NCI-H460 cells at 25 uM after 72 hrs by DHE staining-based flow cytometric analysis relative to control; format: functional, cell-based; how it was run: as §1
NCI-H460 [12] = assay: Induction of apoptosis in human NCI-H460 cells assessed as dead cells at 25 uM after 72 hrs by annexin-V/propidium iodide staining-based flow cytometric analysis (reference value: 1.2%); format: functional
NCI-H460 [13] = assay: Induction of apoptosis in multidrug resistant human NCI-H460 cells assessed as live cells at 25 uM after 72 hrs by annexin-V/propidium iodide staining-based flow cytometric analysis (reference value: 96.4%); format: functional
NCI-H460 [14] = assay: Induction of apoptosis in human NCI-H460 cells assessed as live cells at 25 uM after 72 hrs by annexin-V/propidium iodide staining-based flow cytometric analysis (reference value: 98.3%); format: functional
HaCaT [15] = assay: Induction of apoptosis in human HaCaT cells assessed as late apoptotic/necrotic cells at 25 uM after 72 hrs by annexin-V/propidium iodide staining-based flow cytometric analysis (reference value: 0.2%); format: cell-based
[16] = Induction of apoptosis in human HaCaT cells assessed as live cells at 25 uM after 72 hrs by annexin-V/propidium iodide staining-based flow cytometric analysis (reference value: 96.8%); format: cell-based; conditions: read-out: Activity
HaCaT [17] = assay: Cytotoxicity against human HaCaT cells after 72 hrs by MTT assay; format: cell-based; conditions: for pIC50: Homo sapiens, HaCaT; for IC30: human, hacat; how it was run: as §2
[18] = Selectivity ratio of IC30/IC50 for human HaCaT cells to IC30/IC50 for multidrug resistant human NCI-H460 cells; format: ADME, cell-based; conditions: HaCaT cells versus multidrug resistant NCI-H460 cells; how it was run: as §3
NCI-H460 [19] = assay: Induction of apoptosis in multidrug resistant human NCI-H460 cells assessed as late apoptotic/necrotic cells at 25 uM after 72 hrs by annexin-V/propidium iodide staining-based flow cytometric analysis (reference value: 1%); format: functional
HaCaT [20] = assay: Induction of mitochondrial membrane potential depolarization in human HaCaT cells at 25 uM after 15 mins by JC1-staining-based flow cytometric analysis; format: cell-based; conditions: 0.25 h
How it was run: (§4)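 Cells treated with 25 µM compound, with CDDP 5 µM as control. Stained with JC-1 for 15 min at 37 °C in a CO2 incubator, washed twice in assay buffer and resuspended in PBS. Flow cytometry read red aggregate (FL2-H) versus green monomer (FL1-H) fluorescence. Live cells were also imaged by fluorescence microscopy.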

Aspergillus brasiliensis = assay: Antifungal activity against Aspergillus brasiliensis ATCC 16404 by broth microdilution method; format: functional
How it was run: (§5)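 Broth microdilution per NCCLS. Compounds dissolved in DMSO as 10 mg/mL stock, diluted in Mueller Hinton broth (bacteria) or Sabouraud dextrose broth (fungi). Amikacin served as the positive control for bacteria and nystatin for fungi.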

HaCaT [21] = assay: Induction of superoxide anion generation in human HaCaT cells at 25 uM after 72 hrs by DHE staining-based flow cytometric analysis relative to control; format: cell-based; how it was run: as §1
Saccharomyces cerevisiae = assay: Antifungal activity against Saccharomyces cerevisiae ATCC 9763 by broth microdilution method; format: functional; how it was run: as §5
Candida albicans = assay: Antifungal activity against Candida albicans ATCC 10231 by broth microdilution method; format: functional; how it was run: as §5
NCI-H460 [22] = assay: Induction of mitochondrial membrane potential depolarization in multidrug resistant human NCI-H460 cells at 25 uM after 15 mins by JC1-staining-based flow cytometric analysis; format: functional, cell-based; how it was run: as §4
NCI-H460 [23] = assay: Induction of mitochondrial membrane potential depolarization in human NCI-H460 cells at 25 uM after 15 mins by JC1-staining-based flow cytometric analysis; format: functional, cell-based; how it was run: as §4
NCI-H460 [24] = assay: Selectivity ratio of IC30/IC50 for human NCI-H460 cells to IC30/IC50 for multidrug resistant human NCI-H460 cells; format: functional; how it was run: as §3

SMILES	Activity (NCI-H460 [1]) [%]	Activity (NCI-H460 [2])	Activity (HaCaT [3]) [%]	IC30 (NCI-H460 [4]) [µM]	pIC50 (NCI-H460 [4])	Activity (NCI-H460 [5]) [%]	Activity (NCI-H460 [6]) [%]	IC30 (NCI-H460 [7]) [µM]	pIC50 (NCI-H460 [7])	Activity (HaCaT [8]) [%]	Activity (NCI-H460 [10]) [%]	Activity (NCI-H460 [11])	Activity (NCI-H460 [12]) [%]	Activity (NCI-H460 [13]) [%]	Activity (NCI-H460 [14]) [%]	Activity (HaCaT [15]) [%]	viability at 72 h, 25 µM [16] [%]	pIC50 (HaCaT [17])	IC30 (HaCaT [17]) [µM]	Activity (NCI-H460 [19]) [%]	further results
CC1=CCC[C@H]2[C@](C)(CC3=CC(=O)C=CC3=O)[C@@H](C)CC[C@]12C [AVARONE]	8.9	Active	9.1	10	4.62	2.6	3.4	36	4.08	2.5	16.3	Active	6.3	65.8	74	10.1	78.3	4.43	16	22.7	selectivity ratio [9]: ≤ 1.5; selectivity ratio [18]: ≤ 1.5
CCCCCCCCNC1=CC(=O)C=C(C(C)(C)C)C1=O	36.4	inactive	19.8	8	4.68	0.1	0.2	5	4.70	0.6	2.9	Active	42	61.4	54.9	2.6	77	4.52	18	2.1	Activity (HaCaT [20]): Non-toxic; MIC (Aspergillus brasiliensis): 2150 µM (≈ 626 µg/mL); Activity (HaCaT [21]): Non-toxic; MIC (Saccharomyces cerevisiae): 539 µM (≈ 157 µg/mL); MIC (Candida albicans): 67 µM (≈ 19.5 µg/mL); selectivity ratio [9]: ≤ 1.5; Activity (NCI-H460 [22]): Active; Activity (NCI-H460 [23]): Active; selectivity ratio [18]: ≤ 1.5
CC(C)(C)C1=CC(=O)C=CC1=O	3.1		7.5	31	4.14	0.5	0.5	> 100	< 4.00	1.9	0.5		3.8	95.2	95.2	3.8	86.8	4.02	41	1.2	Activity (HaCaT [20]): Non-toxic; Activity (NCI-H460 [22]): inactive; Activity (NCI-H460 [23]): inactive
CC1=CCC[C@H]2[C@](C)(CC3=CC(=O)C=C(NCCc4ccccc4)C3=O)[C@@H](C)CC[C@]12C	42.3		41.3	6	4.96	1.2	0.1	14	4.68	0.2	0.2	Active	28	53	71.7	0.4	58.1	4.64	18	3.5	selectivity ratio (NCI-H460 [24]): <=1.5; Activity (HaCaT [21]): Toxic; selectivity ratio [9]: ≤ 1.5; selectivity ratio [18]: ≤ 1.5
CCCCCCCCNC1=CC(=O)C=C(C[C@]2(C)[C@@H](C)CC[C@]3(C)C(C)=CCC[C@@H]23)C1=O	7.3	inactive	13.8	13	4.46	0	0.1	21	4.42	0.3	0.3	Active	3.9	92.6	95.7	0.6	85.3	4.77	13	0.1	Activity (HaCaT [21]): Toxic
